Measurements from ChEMBL document CHEMBL1122441, “Structure-activity relationships of synthetic antibiotic analogues of anisomycin” (1983).
≈ marks a conversion by molar mass, not a printed value.

Columns and labels:
Epidermophyton floccosum [1] = experiment: Antifungal activity against Epidermophyton floccosum, activity expressed as minimum inhibitory concentration (ug/mL); assay type: functional
Trichomonas vaginalis [2] = experiment: Antiprotozoal activity measured as the conc for 95-[…]% inhibition of Trichomonas vaginalis; assay type: functional, organism-based
Clostridium novyi = experiment: Antibacterial activity against Clostridium novyi, activity expressed as inhibitory zone (mm, diameter); assay type: functional
Method in brief: (§1)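 Agar diffusion: disks loaded with 0.05 mg drug (stock 1 mg/mL in Me2SO-EtOH 1:9) on brain-heart infusion agar seeded 1:100 with 48-h anaerobe culture grown in thioglycolate broth; incubated anaerobically at 37 °C for 24 h; zone diameter measured in mm.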

Entamoeba histolytica [3] = experiment: Antiprotozoal activity measured as the conc for >95% inhibition of Entamoeba histolytica; assay type: functional, organism-based
Method in brief: (§2)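 E. histolytica (J 190) grown 48 h at 37 °C in modified Boeck Drbohlav medium, pooled; 0.6 × 10^6 organisms inoculated into 10 mL medium with drug at 32 to 0.06 µg/mL, incubated 48 h.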

Tritrichomonas suis [4] = experiment: Antiprotozoal activity measured as the conc for 100% inhibition of Trichomonas foetus; assay type: functional, organism-based
Method in brief: (§3)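 Protozoa grown 48 h (T. vaginalis in TYM 721, T. foetus in TYM 359, E. histolytica J 190 in modified Boeck Drbohlav medium, 37 °C) and pooled; 0.6 × 10^6 organisms into 10-mL tubes with drug 32 to 0.06 µg/mL, 48 h; inhibition scored microscopically against untreated controls as 100, >95, 95-25 or <25%.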

Actinomyces israelii = experiment: Antibacterial activity against Actinomyces israelii, activity expressed as inhibitory zone (mm, diameter); assay type: functional; method in brief: as §1
Saccharomyces cerevisiae [5] = experiment: Antifungal activity against Saccharomyces cerevisiae, activity expressed as minimum inhibitory concentration (ug/mL).; assay type: functional
Trichophyton benhamiae [6] = experiment: Antifungal activity against Trichophyton mentagrophytes, activity expressed as inhibitory zone (mm, diameter); assay type: functional, Arthroderma benhamiae
Method in brief: (§4)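 Dermatophytes grown in Sabouraud's dextrose broth, 4-5 day cultures seeded 1:100 into agar; disks with 0.05 mg drug (1 mg/mL stock, Me2SO-EtOH 1:9); grown and tested at 28 °C, zone diameter (mm) read after 48 h.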

Streptococcus pyogenes = experiment: Antibacterial activity against Streptococcus pyogenes C, activity expressed as inhibitory zone (mm, diameter); assay type: functional; method in brief: as §1
Tritrichomonas suis [7] = experiment: Antiprotozoal activity measured as the conc for <[…]% inhibition of Trichomonas foetus; assay type: functional, organism-based
Entamoeba histolytica [8] = experiment: Antiprotozoal activity measured as the conc for 100% inhibition of Entamoeba histolytica; assay type: functional, organism-based; method in brief: as §2
Trichomonas vaginalis [9] = experiment: Antiprotozoal activity measured as the conc for 100% inhibition of Trichomonas vaginalis; assay type: functional, organism-based; method in brief: as §3
Candida albicans [10] = experiment: Antifungal activity against Candida albicans, activity expressed as minimum inhibitory concentration (ug/mL); assay type: functional
Method in brief: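 Tube dilution in Sabouraud's dextrose broth (ca. 3 mL/tube) at 37 °C; inoculum from 24-h yeast culture, 1:1000 in saline. Drug dissolved in Me2SO-EtOH (1:9), stock 3.2 mg/mL; twofold serial dilutions 32 to 0.06 µg/mL. Read after 48 h; MIC = lowest concentration with no visible growth.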

Candida albicans [11] = experiment: Antifungal activity against Candida albicans, activity expressed as […] inhibitory zone (mm, diameter); assay type: functional
Method in brief: (§5)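 Yeast grown in Sabouraud's dextrose broth, 24-h culture seeded 1:100 into agar; paper disks carrying 0.05 mg drug (from 1 mg/mL stock in Me2SO-EtOH 1:9); 37 °C, read after 48 h as zone diameter (mm).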

Saccharomyces cerevisiae [12] = experiment: Antifungal activity against Saccharomyces cerevisiae, activity expressed as inhibitory zone (mm, diameter); QA is questionable activity; assay type: functional, organism-based; method in brief: as §5
Tritrichomonas suis [13] = experiment: Antiprotozoal activity measured as the conc for 95-[…]% inhibition of Trichomonas foetus; assay type: functional, organism-based
Bacteroides fragilis = experiment: Antibacterial activity against Bacteroides fragilis, activity expressed as […] inhibitory zone (mm, diameter); assay type: functional
Method in brief: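 Agar diffusion vs B. fragilis grown in thioglycolate broth: 0.05 mg drug per paper disk (stock 1 mg/mL, Me2SO-EtOH 1:9), brain-heart infusion agar seeded with 48-h culture at 1:100, anaerobic 37 °C, 24 h; zone diameter in mm.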

Tritrichomonas suis [14] = experiment: Antiprotozoal activity measured as the conc for >95% inhibition of Trichomonas foetus; assay type: functional, organism-based; method in brief: as §3
Cutibacterium acnes [15] = experiment: Antibacterial activity against Propionibacterium acnes, activity expressed as inhibitory zone (mm, diameter); assay type: functional; method in brief: as §1
Trichophyton benhamiae [16] = experiment: Antifungal activity against Trichophyton mentagrophytes, activity expressed as minimum inhibitory concentration (ug/mL).; assay type: functional, Arthroderma benhamiae
Epidermophyton floccosum [17] = experiment: Antifungal activity against Epidermophyton floccosum, activity expressed as inhibitory zone (mm, diameter); assay type: functional; method in brief: as §4
Trichomonas vaginalis [18] = experiment: Antiprotozoal activity measured as the conc for >95% inhibition of Trichomonas vaginalis; assay type: functional, organism-based; method in brief: as §3
Saccharomyces cerevisiae [19] = experiment: Antifungal activity against Saccharomyces cerevisiae, activity expressed as inhibitory zone (mm, diameter); assay type: functional; method in brief: as §5
Tritrichomonas suis [20] = experiment: Antiprotozoal activity measured as the conc for < […]% inhibition of Trichomonas foetus; assay type: functional, organism-based
Candida albicans [21] = experiment: Antifungal activity against Candida albicans, activity expressed as minimum inhibitory concentration ([…]); assay type: functional
Saccharomyces cerevisiae [22] = experiment: Antifungal activity against Saccharomyces cerevisiae, activity expressed as minimum inhibitory concentration ([…]).; assay type: functional
Trichomonas vaginalis [23] = experiment: Antiprotozoal activity measured as the conc for<[…]% inhibition of Trichomonas vaginalis; assay type: functional, organism-based
Trichophyton benhamiae [24] = experiment: Antifungal activity against Trichophyton mentagrophytes, activity expressed as minimum inhibitory concentration ([…]).; assay type: functional, Arthroderma benhamiae
Trichomonas vaginalis [25] = experiment: Antiprotozoal activity measured as the conc for <[…]% inhibition of Trichomonas vaginalis; assay type: functional, organism-based
Epidermophyton floccosum [26] = experiment: Antifungal activity against Epidermophyton floccosum, activity expressed as minimum inhibitory concentration ([…]); assay type: functional
Cutibacterium acnes [27] = experiment: Antibacterial activity against Propionibacterium acnes, activity expressed as inhibitory zone (mm, diameter); QA is questionable activity; assay type: functional, organism-based; method in brief: as §1
Entamoeba histolytica [28] = experiment: Antiprotozoal activity measured as the conc for <[…]% inhibition of Entamoeba histolytica; assay type: functional, organism-based
Entamoeba histolytica [29] = experiment: Antiprotozoal activity measured as the conc for 95-[…]% inhibition of Entamoeba histolytica; assay type: functional, organism-based
[30] = Epidermophyton floccosum, read-out: MIC
[31] = Saccharomyces cerevisiae, read-out: MIC
[32] = Candida albicans, read-out: MIC
[33] = Trichophyton benhamiae, read-out: MIC

| Compound | MIC (Epidermophyton floccosum [1]; [30]) | Concentration (Trichomonas vaginalis [2]) | Inhibitory zone (Clostridium novyi) | Concentration (Entamoeba histolytica [3]) | Inhibitory zone (Actinomyces israelii) | MIC (Saccharomyces cerevisiae [5]; [31]) | Inhibitory zone (Trichophyton benhamiae [6]) | Inhibitory zone (Streptococcus pyogenes) | Concentration (Tritrichomonas suis [7]) | Concentration (Entamoeba histolytica [8]) | Concentration (Trichomonas vaginalis [9]) | MIC (Candida albicans [10]; [32]) | Inhibitory zone (Candida albicans [11]) | Inhibitory zone (Bacteroides fragilis) | Concentration (Tritrichomonas suis [14]) | Inhibitory zone (Cutibacterium acnes [15]) | MIC (Trichophyton benhamiae [16]; [33]) | Inhibitory zone (Epidermophyton floccosum [17]) | Inhibitory zone (Saccharomyces cerevisiae [19]) | Concentration (Trichomonas vaginalis [25]) | other results |
| --- | --- | --- | --- | --- | --- | --- | --- | --- | --- | --- | --- | --- | --- | --- | --- | --- | --- | --- | --- | --- | --- |
| CC(=O)O[C@@H]1[C@@H](O)CN[C@@H]1Cc1ccccc1 | 32 µg/mL (≈ 136 µM) | 2 µg/mL | 0 mm | 2 µg/mL | 0 mm | 2 µg/mL (≈ 8.5 µM) | 10 mm | 0 mm | 2 µg/mL | 16 µg/mL | 8 µg/mL | 32 µg/mL (≈ 136 µM) | 0 mm | 0 mm | 16 µg/mL | 0 mm | 16 µg/mL (≈ 68 µM) | 8 mm |  |  | Concentration (Tritrichomonas suis [4]): 32 µg/mL; QA (Saccharomyces cerevisiae [12]): questionable activity; Concentration (Tritrichomonas suis [13]): 4 µg/mL; Concentration (Trichomonas vaginalis [18]): 4 µg/mL |
| COc1ccc(C[C@H]2NC[C@H](O)[C@H]2OC(C)=O)cc1 [ANISOMYCIN] |  |  |  |  |  |  |  |  |  |  |  |  |  | 10 mm |  |  |  |  | 13 mm |  | MIC (Epidermophyton floccosum [1]): 16 µg/mL (≈ 60.3 µM); MIC (Saccharomyces cerevisiae [5]): 0.25 µg/mL (≈ 0.942 µM); MIC (Candida albicans [10]): 4 µg/mL (≈ 15.1 µM); MIC (Trichophyton benhamiae [16]): 2 µg/mL (≈ 7.54 µM) |
| COc1ccccc1C[C@H]1NC[C@H](O)[C@H]1OC(C)=O |  |  | 13 mm |  | 0 mm |  | 0 mm | 0 mm |  |  |  |  | 0 mm | 0 mm |  |  |  | 0 mm | 0 mm | 32 µg/mL | Concentration (Tritrichomonas suis [20]): 32 µg/mL; MIC (Candida albicans [21]): > 32 µg/mL; MIC (Saccharomyces cerevisiae [22]): > 32 µg/mL; Concentration (Trichomonas vaginalis [23]): 32 µg/mL; MIC (Trichophyton benhamiae [24]): > 32 µg/mL; MIC (Epidermophyton floccosum [26]): > 32 µg/mL; Inhibitory zone (Cutibacterium acnes [27]): Questionable activity |
| COc1cccc(C[C@H]2NC[C@H](O)[C@H]2OC(C)=O)c1 | > 32 µg/mL | 8 µg/mL | 15 mm | 16 µg/mL | 10 mm | 8 µg/mL (≈ 30.2 µM) | 10 mm | 0 mm | 8 µg/mL | 32 µg/mL | 32 µg/mL | > 32 µg/mL | 0 mm | 10 mm | 16 µg/mL | 12 mm | > 32 µg/mL | 8 mm | 0 mm | 4 µg/mL | Concentration (Entamoeba histolytica [28]): 8 µg/mL; Concentration (Trichomonas vaginalis [18]): 16 µg/mL |
| COc1ccc(C[C@H]2NC[C@H](O)[C@H]2OC(C)=O)cc1 (racemic) |  | 0.5 µg/mL |  | 2 µg/mL |  |  |  |  | 1 µg/mL | 4 µg/mL | 2 µg/mL |  |  |  | 2 µg/mL |  |  |  |  | 0.25 µg/mL | Concentration (Tritrichomonas suis [4]): 8 µg/mL; Concentration (Entamoeba histolytica [29]): 0.5 µg/mL; Concentration (Entamoeba histolytica [28]): 0.25 µg/mL; Concentration (Trichomonas vaginalis [18]): 1 µg/mL |
| COc1ccc(C(c2ccccc2)[C@H]2NC[C@H](O)[C@H]2OC(C)=O)cc1 (stereo not given in full) | > 32 µg/mL | 32 µg/mL | 20 mm |  | 10 mm | > 32 µg/mL | 0 mm | 13 mm | 16 µg/mL |  |  | > 32 µg/mL | 0 mm | 0 mm |  | 18 mm | > 32 µg/mL | 10 mm | 0 mm | 16 µg/mL | Concentration (Tritrichomonas suis [13]): 32 µg/mL; Concentration (Entamoeba histolytica [28]): 32 µg/mL |
